# Assay results published in ChEMBL document CHEMBL3808334, “Synthesis and in vitro evaluation of novel triazine analogues as anticancer agents and their interaction studies with bovine serum albumin” (Eur J Med Chem, 2016).
# Tests used:
# Assay type in all cases: functional
# SK-MEL-28 = experiment: Growth inhibition of human SK-MEL-28 cells assessed as cell growth at 10^-4 M incubated for 48 hrs by sulforhodamine B assay; settings: SK-MEL-28, 48 h, read-out: Activity
# [1] = Growth inhibition of human SNB19 cells assessed as cell growth at 10^-4 M incubated for 48 hrs by sulforhodamine B assay; settings: SNB-19, 48 h, read-out: Activity
# A549 = experiment: Growth inhibition of human A549/ATCC cells assessed as cell growth at 10 uM incubated for 48 hrs by sulforhodamine B assay; settings: A549, 48 h, read-out: Activity
# Method in brief: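 One-dose screen at 10 µM final. Cells are plated at 5,000–40,000 per well according to doubling time and preincubated 24 h at 37 °C, 5% CO₂. Compound (DMSO stock diluted in medium with 50 µg/ml gentamicin) is then added for 48 h. Growth percent is read by sulforhodamine B staining, absorbance at 515 nm.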
# MDA-MB-435 = experiment: Growth inhibition of human MDA-MB-435 cells assessed as cell growth at 10^-5 M incubated for 48 hrs by sulforhodamine B assay; settings: MDA-MB-435, 48 h, read-out: Activity
# [2] = Growth inhibition of human OVCAR8 cells assessed as cell growth at 10 uM incubated for 48 hrs by sulforhodamine B assay; settings: OVCAR-8, 48 h, read-out: Activity
# [3] = Growth inhibition of human SW620 cells incubated for 48 hrs by sulforhodamine B assay; settings: SW-620, 48 h
# Method in brief: (§1)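 Cells were plated at 5,000–40,000 per well according to doubling time and preincubated 24 h at 37 °C in 5% CO2; time-zero plates were then TCA-fixed. Five concentrations (10-fold or ½-log dilutions, DMSO stock) were incubated 48 h. Cells were TCA-fixed, stained with 0.4% SRB and read at 515 nm. GI50 was taken where [(Ti−Tz)/(C−Tz)]×100 = 50.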
# [4] = Growth inhibition of human UO31 cells incubated for 48 hrs by sulforhodamine B assay; settings: UO-31, 48 h; method in brief: as §1
# [5] = Growth inhibition of human RXF393 cells assessed as cell growth at 10^-7 M incubated for 48 hrs by sulforhodamine B assay; settings: RXF 393, 48 h, read-out: Activity
# [6] = Growth inhibition of human SF268 cells assessed as cell growth at 10^-7 M incubated for 48 hrs by sulforhodamine B assay; settings: SF-268, 48 h, read-out: Activity
# NCI-H322M = experiment: Growth inhibition of human NCI-H322M cells assessed as cell growth at 10 uM incubated for 48 hrs by sulforhodamine B assay; settings: read-out: Activity
# NCI/ADR-RES = experiment: Growth inhibition of human NCI/ADR-RES cells assessed as cell growth at 10 uM incubated for 48 hrs by sulforhodamine B assay; settings: read-out: Activity
# NCI-H522 [7] = experiment: Growth inhibition of human NCI-H522 cells assessed as cell growth at 10^-4 M incubated for 48 hrs by sulforhodamine B assay; settings: NCI-H522, 48 h, read-out: Activity
# [8] = Growth inhibition of human SNB19 cells assessed as cell growth at 10^-5 M incubated for 48 hrs by sulforhodamine B assay; settings: SNB-19, 48 h, read-out: Activity
# [9] = Growth inhibition of human MOLT4 cells incubated for 48 hrs by sulforhodamine B assay; settings: MOLT-4, 48 h; method in brief: as §1
# M14 = experiment: Growth inhibition of human M14 cells incubated for 48 hrs by sulforhodamine B assay; settings: M14, 48 h; method in brief: as §1
# [10] = Growth inhibition of human OVCAR3 cells assessed as cell growth at 10^-4 M incubated for 48 hrs by sulforhodamine B assay; settings: OVCAR-3, 48 h, read-out: Activity
# SN12C = experiment: Growth inhibition of human SN12C cells assessed as cell growth at 10^-7 M incubated for 48 hrs by sulforhodamine B assay; settings: read-out: Activity
# EKVX = experiment: Growth inhibition of human EKVX cells assessed as cell growth at 10^-7 M incubated for 48 hrs by sulforhodamine B assay; settings: read-out: Activity
# Method in brief: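 Cells seeded at 5,000–40,000/well according to doubling time and preincubated 24 h at 37 °C, 5% CO2. Time-zero plates were TCA-fixed. DMSO concentrate was diluted in medium with 50 µg/ml gentamicin to give five concentrations (10-fold or ½ log steps), then exposed 48 h. Cells were TCA-fixed, stained with 0.4% SRB and read at 515 nm. Percent growth was taken against time-zero and control; GI50, TGI and LC50 derived.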
# NCI-H226 = experiment: Growth inhibition of human NCI-H226 cells incubated for 48 hrs by sulforhodamine B assay; settings: NCI-H226, 48 h; method in brief: as §1
# K562 = experiment: Growth inhibition of human K562 cells assessed as cell growth at 10^-5 M incubated for 48 hrs by sulforhodamine B assay; settings: K562, 48 h, read-out: Activity
# [11] = Growth inhibition of human LOXIMVI cells incubated for 48 hrs by sulforhodamine B assay; settings: LOX IMVI; method in brief: as §1
# [12] = Growth inhibition of human SKOV3 cells assessed as cell growth at 10^-7 M incubated for 48 hrs by sulforhodamine B assay; settings: SK-OV-3, 48 h, read-out: Activity
# [13] = Growth inhibition of human Hs 578T cells assessed as cell growth at 10 uM incubated for 48 hrs by sulforhodamine B assay; settings: read-out: Activity
# NCI-H522 [14] = experiment: Growth inhibition of human NCI-H522 cells incubated for 48 hrs by sulforhodamine B assay; settings: NCI-H522, 48 h; method in brief: as §1
# [15] = read-out: LC50 (the source's name)
# [16] = read-out: pLC50 (the source's name) (converted)
structure (smiles),measurement,setting,value
c1ccc(-c2nc(Nc3ccc(-c4nc5ccccc5[nH]4)cc3)nc(N3CCOCC3)n2)cc1,growth at 100 µM,SK-MEL-28,-72%
same,growth at 100 µM,[1],-48%
same,growth at 10 µM,A549,-68.5%
same,growth at 10 µM,MDA-MB-435,-90%
same,growth at 10 µM,[2],-50.4%
same,GI50,[3]; read-out: GI50,627 nM
same,CC50,[3]; [15],5820 nM
same,TGI,[3]; read-out: TGI,2170 nM
same,GI50,[3]; read-out: pGI50 (converted),631 nM
same,CC50,[3]; [16],5750 nM
same,TGI,[3]; read-out: pTGI (converted),2190 nM
same,LC50,[4],6400 nM
same,GI50,[4]; read-out: GI50,1320 nM
same,TGI,[4]; read-out: TGI,2910 nM
same,GI50,[4]; read-out: pGI50 (converted),1320 nM
same,CC50,[4]; [16],6460 nM
same,TGI,[4]; read-out: pTGI (converted),2880 nM
same,growth at 0.1 µM,[5],96%
same,growth at 0.1 µM,[6],92%
same,growth at 10 µM,NCI-H322M,-0.47%
same,growth at 10 µM,NCI/ADR-RES,-60.8%
same,growth at 100 µM,NCI-H522 [7],-74%
same,growth at 10 µM,[8],-53%
same,GI50,[9]; read-out: GI50,1330 nM
same,CC50,[9]; [15],9350 nM
same,TGI,[9]; read-out: TGI,3530 nM
same,GI50,[9]; read-out: pGI50 (converted),1320 nM
same,CC50,[9]; [16],9330 nM
same,TGI,[9]; read-out: pTGI (converted),3550 nM
same,GI50,M14; read-out: GI50,1340 nM
same,CC50,M14; [15],6300 nM
same,TGI,M14; read-out: TGI,2900 nM
same,GI50,M14; read-out: pGI50 (converted),1350 nM
same,CC50,M14; [16],6310 nM
same,TGI,M14; read-out: pTGI (converted),2880 nM
same,growth at 100 µM,[10],-100%
same,growth at 0.1 µM,SN12C,90%
same,growth at 0.1 µM,EKVX,88%
same,GI50,NCI-H226; read-out: GI50,2400 nM
same,CC50,NCI-H226; [15],8750 nM
same,TGI,NCI-H226; read-out: TGI,4580 nM
same,GI50,NCI-H226; read-out: pGI50 (converted),2400 nM
same,CC50,NCI-H226; [16],8710 nM
same,TGI,NCI-H226; read-out: pTGI (converted),4570 nM
same,growth at 10 µM,K562,-54%
same,GI50,[11]; read-out: GI50,489 nM
same,TGI,[11]; read-out: TGI,2120 nM
same,GI50,[11]; read-out: pGI50 (converted),490 nM
same,TGI,[11]; read-out: pTGI (converted),2140 nM
same,growth at 0.1 µM,[12],104%
same,growth at 10 µM,[13],-39.9%
same,GI50,NCI-H522 [14]; read-out: GI50,2100 nM
same,CC50,NCI-H522 [14]; [15],7330 nM
same,TGI,NCI-H522 [14]; read-out: TGI,3920 nM
same,GI50,NCI-H522 [14]; read-out: pGI50 (converted),2090 nM
same,CC50,NCI-H522 [14]; [16],7410 nM
same,TGI,NCI-H522 [14]; read-out: pTGI (converted),3890 nM
